Data taken from ChEMBL document CHEMBL1177650, “Synthesis, structural elucidation and in vitro antiparasitic activity against Trypanosoma cruzi and Leishmania chagasi parasites of novel tetrahydro-1-benzazepine derivatives” (Bioorg Med Chem, 2010).

Columns and labels:
[1] = Cytotoxicity against african green monkey Vero cells after 72 hrs by MTT assay; assay type: cell-based; conditions: chlorocebus sabaeus
How it was run: (§1)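 Vero or transformed THP-1 cells incubated with compound (0.3–300 μM) 72 h at 37 °C, 5% CO2; untreated controls. MTT read-out, formazan OD at 580 nm; % cytotoxicity = 100 × (OD control − OD treated)/OD control. CC50/CC90 by sigmoidal regression; triplicates, repeated twice. DMSO stocks 100× concentrated, diluted in medium.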

Trypanosoma cruzi [2] = assay: Antitrypanosomal activity against Trypanosoma cruzi 320I01 epimastigotes after 72 hrs by haemocytometry; assay type: functional, organism-based; conditions: 320I01, 72 h
How it was run: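 Late-phase T. cruzi epimastigotes cultured in LIT medium with hiFCS at 28 °C; threefold serial dilutions (0.3–100 μM) for 72 h at 28 °C, untreated controls. Parasites counted in a haemocytometer; IC50/IC90 by sigmoidal regression; each concentration in triplicate, two experiments.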

[3] = Selectivity index, CC50 for african green monkey Vero cells to IC50 for Trypanosoma cruzi 320I01 epimastigote; assay type: functional
How it was run: (§2)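 Selectivity index computed as CC50 in Vero cells divided by IC50 against the T. cruzi stage named in the line.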

Trypanosoma cruzi [4] = assay: Antitrypanosomal activity against Trypanosoma cruzi 320I01 amastigotes infected in african green monkey Vero cells after 5 days by Giemsa staining; assay type: functional, organism-based; conditions: 320I01, Vero, 120 h
How it was run: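 Vero cells (RPMI, 5% hiSBF, 37 °C, 5% CO2) infected 24 h with tissue-derived T. cruzi trypomastigotes at parasite:cell 10:1. Compound dilutions (top 100 μM) applied 5 days at 37 °C, 5% CO2, medium changed once at day 3. Infected cells scored per 300 cells on methanol-fixed Giemsa preparations; IC50/IC90 by sigmoidal regression; triplicates, two experiments.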

[5] = Selectivity index, CC50 for african green monkey Vero cells to IC50 for Trypanosoma cruzi 320I01 amastigotes; assay type: functional; how it was run: as §2
Leishmania chagasi [6] = assay: Antileishmanial activity against Leishmania chagasi MHOM/BR/74/PP75 promastigotes after 72 hrs by haemocytometry; assay type: functional, organism-based; conditions: MHOM/BR/74/PP75, 72 h
How it was run: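 Late-phase L. chagasi promastigotes, grown at 28 °C in RPMI 1640 with hemin, HEPES and 10% hiSBF, exposed to threefold serial dilutions (0.3–100 μM) for 72 h at 28 °C; untreated controls. Growth inhibition from haemocytometer counts; IC50/IC90 by sigmoidal regression; triplicates, repeated twice.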

[7] = Cytotoxicity against human THP1 cells after 72 hrs by MTT assay; assay type: cell-based; conditions: THP-1 cells; how it was run: as §1
[8] = Selectivity index, CC50 for human THP1 cells to IC50 for Leishmania chagasi MHOM/BR/74/PP75 promastigotes; assay type: functional, THP-1
How it was run: (§3)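 Selectivity index computed as CC50 in THP-1 cells divided by IC50 against the L. chagasi stage named in the line.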

Leishmania chagasi [9] = assay: Antileishmanial activity against Leishmania chagasi MHOM/BR/74/PP75 amastigotes infected in human THP1 cells after 5 days by Giemsa staining; assay type: functional, organism-based; conditions: MHOM/BR/74/PP75, THP-1, 120 h
How it was run: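 THP-1 cells (RPMI, 5% hiSBF, 37 °C, 5% CO2) transformed, then infected 24 h with late-phase L. chagasi promastigotes at parasite:cell 10:1. Treated with compound dilutions (top 100 μM) 5 days at 37 °C, 5% CO2, medium changed once after 3 days. Infected cells counted per 300 cells on methanol-fixed Giemsa slides; IC50/IC90 by sigmoidal regression; triplicates, repeated twice.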

[10] = Selectivity index, CC50 for human THP1 cells to IC50 for Leishmania chagasi MHOM/BR/74/PP75 amastigotes; assay type: functional, THP-1; how it was run: as §3

SMILES	CC50 at 72 h [1] [µM]	CC90 at 72 h [1] [µM]	IC50 (Trypanosoma cruzi [2]) [µM]	IC90 (Trypanosoma cruzi [2]) [µM]	Selectivity Index [3]	IC50 (Trypanosoma cruzi [4]) [µM]	IC90 (Trypanosoma cruzi [4]) [µM]	Selectivity Index [5]	IC50 (Leishmania chagasi [6]) [µM]	IC90 (Leishmania chagasi [6]) [µM]	CC50 at 72 h [7] [µM]	CC90 at 72 h [7] [µM]	Selectivity Index [8]	IC50 (Leishmania chagasi [9]) [µM]	IC90 (Leishmania chagasi [9]) [µM]	Selectivity Index [10]
O[C@@H]1Cc2cc(Cl)ccc2N[C@H](c2c(F)cccc2Cl)C1 (relative stereo)	92	182	14.5	34.8	6.36	> 34.1	> 34.1	>2	39.8	78.5	110	214	2.76	73.2	> 100	>1
O[C@@H]1Cc2ccccc2N[C@H](c2c(Cl)cccc2Cl)C1 (relative stereo)	> 300	> 300	48.9	> 100	>6	69.9	> 100	>4	> 100	> 100	> 300	> 300	>3	> 100	> 100	>3
O[C@@H]1Cc2ccccc2N[C@H](c2c(F)cccc2Cl)C1 (relative stereo)	> 300	> 300	> 100	> 100	>3	> 100	> 100	>3	> 100	> 100	> 300	> 300	>3	> 100	> 100	>3
O[C@@H]1Cc2cc(Cl)ccc2N[C@H](c2c(Cl)cccc2Cl)C1 (relative stereo)	49.9	176	14.8	53	3.36	> 32.5	> 32.5	>1	14.7	30.3	59.6	> 293	4.06	> 32.5	> 32.5	>1
Cc1ccc([C@@H]2C[C@H](O)Cc3cc(C)ccc3N2)cc1 (relative stereo)	> 300	> 300	6.1	35.3	>49	50.5	> 100	>6	> 100	> 100	172	> 300	>1	> 100	> 100	>1
O[C@@H]1Cc2cc(Cl)ccc2N[C@H](c2ccc(Cl)cc2)C1 (relative stereo)	76.6	> 300	16.4	29.7	4.65	> 100	> 100	>0.8	14.1	41	49.2	> 300	3.49	> 100	> 100	>0.49
Cc1ccc2c(c1)C[C@@H](O)C[C@@H](c1ccccc1Cl)N2 (relative stereo)	82.4	> 300	22.4	67.2	3.67	45.8	73.6	1.8	41.3	49.4	85.2	> 300	2.06	> 100	> 100	>0.85
O[C@@H]1Cc2cc(Cl)ccc2N[C@H](c2ccccc2Cl)C1 (relative stereo)	106	> 300	15.3	35.7	6.91	> 100	> 36.1	>1	50.2	> 100	75.5	> 300	1.5	> 100	> 100	>0.75
O[C@@H]1Cc2cc(Cl)ccc2N[C@H](c2ccccc2F)C1 (relative stereo)	182	> 300	17.3	79.9	10.53	> 38.1	> 38.1	>4	54.5	> 100	110	273	2.02	> 100	> 100	>1
O[C@@H]1Cc2cc(Cl)ccc2N[C@H](c2ccc(Br)cc2)C1 (relative stereo)	57.7	164	27.2	54.4	2.12	> 94.9	> 94.9	>0.6	9.54	11.7	153	280	16.05	> 94.9	> 94.9	>1.61
O[C@@H]1Cc2cc(F)ccc2N[C@H](c2ccc(Cl)cc2)C1 (relative stereo)	194	> 300	45.9	> 100	4.21	> 100	> 100	>1.9	17.1	77.7	100	> 300	5.86	> 100	> 100	>1
O[C@@H]1Cc2ccccc2N[C@H](c2ccccc2Cl)C1 (relative stereo)	> 300	> 300	49.7	> 100	>6	> 100	> 100	>3	84.4	> 100	> 300	> 300	>3	> 100	> 100	>3
O[C@@H]1Cc2ccccc2N[C@H](c2ccccc2F)C1 (relative stereo)	> 300	> 300	63	> 100	>4	> 100	> 100	>3	> 100	> 100	> 300	> 300	>3	> 100	> 100	>3
C[C@@H]1[C@H](O)[C@@H](C)/C=C/C=C/C=C/C=C/C=C/C=C/C=C/[C@H](O[C@@H]2O[C@H](C)[C@@H](O)[C@H](N)[C@@H]2O)C[C@@H]2O[C@](O)(C[C@@H](O)C[C@@H](O)[C@H](O)CC[C@@H](O)C[C@@H](O)CC(=O)O[C@H]1C)C[C@H](O)[C@H]2C(=O)O [AMPHOTERICIN B]	–	–	–	–	–	–	–	–	0.02	0.02	8.79	34.9	439.5	0.08	0.14	109.87
CC1CS(=O)(=O)CCN1/N=C/c1ccc([N+](=O)[O-])o1 (centres undefined) [NIFURTIMOX]	61.4	> 300	2.33	23.4	26.36	2.3	9.06	26.7	–	–	–	–	–	–	–	–
